Published values pooled from the literature.
Compare with care: the assays were run in different laboratories.
Target: Interleukin-1 receptor-associated kinase 4 (IRAK4, Homo sapiens, UniProt Q9NWZ3)
Residues used in one study (Q9NWZ3 1-460): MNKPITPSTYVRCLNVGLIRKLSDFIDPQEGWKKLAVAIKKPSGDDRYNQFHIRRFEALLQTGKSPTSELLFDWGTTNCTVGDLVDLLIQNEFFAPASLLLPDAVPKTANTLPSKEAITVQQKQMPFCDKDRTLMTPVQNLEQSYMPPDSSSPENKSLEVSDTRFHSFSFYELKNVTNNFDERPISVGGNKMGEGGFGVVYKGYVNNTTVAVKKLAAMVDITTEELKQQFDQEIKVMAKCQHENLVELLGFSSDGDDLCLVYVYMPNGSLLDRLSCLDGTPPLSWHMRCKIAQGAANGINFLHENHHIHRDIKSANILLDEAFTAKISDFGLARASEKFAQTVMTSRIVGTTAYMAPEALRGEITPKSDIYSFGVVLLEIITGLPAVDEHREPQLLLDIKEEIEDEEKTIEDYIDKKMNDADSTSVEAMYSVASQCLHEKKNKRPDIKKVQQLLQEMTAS

N#CC1(c2ccccn2)CCN(Cc2cc(C(=O)O)c(=O)n3ccccc23)CC1
remaining binding (cell-free assay, competition with immobilised ligand; 1 µM): 83%

Cn1cc(-c2cccc(N3CCc4c(sc5c4CC(C)(C)C5)C3=O)c2CO)cc(Nc2ccncn2)c1=O
inhibition (enzyme activity, inhibitor; 1 µM): 6%

C#Cc1n[nH]c2c(-c3cn([C@@H](C)c4ccccc4)c(=O)[nH]c3=O)cc(F)cc12
inhibition (enzyme activity, inhibitor; 0.1 µM): 11.7%

Cn1cc(-c2cc(F)cc(N3CCn4c(cc5c4CCCC5)C3=O)c2CO)cc(Nc2ccc(N3CCN(C4COC4)CC3)cn2)c1=O
inhibition (enzyme activity, inhibitor; 0.1 µM): 8%

Nc1ncc(-c2nc(N3CCOCC3)nc(N3CCOCC3)n2)c(C(F)F)n1
remaining binding (binding, competition with immobilised ligand; 10 µM): 72%

Cn1cncc1[C@@](O)(COc1ccc(C#N)cc1-c1ccc(OC(F)(F)F)cc1)c1ccc(C#N)cc1
remaining binding (cell-free assay, competition with immobilised ligand; 1 µM): 80%

C#Cc1n[nH]c2c(-c3cn([C@@H](C)c4ccccn4)c(=O)[nH]c3=O)cc(F)cc12
inhibition (enzyme activity, inhibitor; 0.1 µM): 14.7%

COc1cc(Nc2ncc(F)c(Nc3ccc4c(n3)NC(=O)C(C)(C)O4)n2)cc(OC)c1OC
inhibition (binding; 10 µM): 96%

O=c1[nH]c2ccccc2n1C1CCN(Cc2ccc(-c3[nH]c4cc5ncnc5cc4nc3-c3ccccc3)cc2)CC1
remaining signal (cell-free assay; 0.5 µM): 201%

COc1ncccc1-c1cnn2ccc(N3CCN(C(=O)OC(C)C)CC3)nc12
remaining binding (binding, competition with immobilised ligand; 1 µM): 100%

CC(C)(C)c1cc(C=C(C#N)C#N)cc(Br)c1O
remaining activity (enzyme activity, inhibitor; 0.5 µM): 182%

Cc1nn(C)cc1-c1nc2c(N3CCN(Cc4ccc(Cl)cc4)CC3)c(Cl)cnc2[nH]1
remaining binding (binding, competition with immobilised ligand; 1 µM): 74%
